Data as given in ChEMBL document CHEMBL1152649, “Synthesis, cytotoxicity and human telomerase inhibition activities of a series of 1,2-heteroannelated anthraquinones and anthra[1,2-d]imidazole-6,11-dione homologues” (2009).

Key:
SW-620 = assay: Antiproliferative activity against human SW620 cells assessed as cell growth at 10 uM; type: functional; settings: read-out: Activity
Method in brief: (§1)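 NCI 60 cell line panel, single dose (10^-5 M), run per the Developmental Therapeutics Program protocol (one dose mean graph). Each result is the growth percentage of treated cells relative to untreated control cells.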

MDA-MB-231 = assay: Antiproliferative activity against human MDA-MB-231 cells assessed as cell growth at 10 uM; type: functional; settings: read-out: Activity
Method in brief: (§2)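 NCI 60 cell line panel, single-dose screen (10^-5 M) run by the developmental therapeutics program protocol. Results are given as growth percent of treated cells relative to untreated control cells for each line.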

MDA-MB-435 [1] = assay: Antiproliferative activity against human MDA-MB-435 cells assessed as cell growth at 10 uM; type: functional; settings: read-out: Activity; method in brief: as §2
MDA-MB-468 = assay: Antiproliferative activity against human MDA-MB-468 cells assessed as cell growth at 10 uM; type: functional; settings: read-out: Activity; method in brief: as §2
OVCAR-4 = assay: Antiproliferative activity against human OVCAR4 cells assessed as cell growth at 10 uM; type: functional; settings: read-out: Activity; method in brief: as §2
MOLT-4 [2] = assay: Antiproliferative activity against human MOLT4 cells assessed as cell growth at 10 uM; type: functional; settings: read-out: Activity; method in brief: as §2
ACHN [3] = assay: Antiproliferative activity against human ACHN cells assessed as cell growth at 10 uM; type: functional; settings: read-out: Activity; method in brief: as §2
CAKI-1 [4] = assay: Antiproliferative activity against human Caki1 cells assessed as cell growth at 10 uM; type: functional; settings: read-out: Activity; method in brief: as §2
RXF 393 = assay: Antiproliferative activity against human RXF393 cells assessed as cell growth at 10 uM; type: functional; settings: read-out: Activity; method in brief: as §2
UO-31 = assay: Antiproliferative activity against human UO31 cells assessed as cell growth at 10 uM; type: functional; settings: read-out: Activity; method in brief: as §1
LOX IMVI = assay: Antiproliferative activity against human LOXIMVI cells assessed as cell growth at 10 uM; type: functional; settings: read-out: Activity; method in brief: as §2
UACC-62 = assay: Antiproliferative activity against human UACC62 cells assessed as cell growth at 10 uM; type: functional; settings: read-out: Activity; method in brief: as §1
SF-268 [5] = assay: Antiproliferative activity against human SF268 cells assessed as cell growth at 10 uM; type: functional; settings: read-out: Activity; method in brief: as §2
SF-539 = assay: Antiproliferative activity against human SF539 cells assessed as cell growth at 10 uM; type: functional; settings: read-out: Activity; method in brief: as §2
SNB-75 [6] = assay: Antiproliferative activity against human SNB75 cells assessed as cell growth at 10 uM; type: functional; settings: read-out: Activity; method in brief: as §1
NCI-H522 = assay: Antiproliferative activity against human NCI-H522 cells assessed as cell growth at 10 uM; type: functional; settings: read-out: Activity; method in brief: as §2
HCT-116 = assay: Antiproliferative activity against human HCT116 cells assessed as cell growth at 10 uM; type: functional; settings: read-out: Activity; method in brief: as §2
HCT-15 = assay: Antiproliferative activity against human HCT15 cells assessed as cell growth at 10 uM; type: functional; settings: read-out: Activity; method in brief: as §2
KM12 [7] = assay: Antiproliferative activity against human KM12 cells assessed as cell growth at 10 uM; type: functional; settings: read-out: Activity; method in brief: as §2
[8] = molecular target: Telomerase reverse transcriptase (Homo sapiens) (UniProt O14746); assay: Inhibition of TERT in human H1299 cells assessed as residual transcriptional activity at 10 uM after 24 hrs by SEAP reporter gene assay; values are per cent of control
Sequence of Telomerase reverse transcriptase (Homo sapiens) (O14746 whole entry): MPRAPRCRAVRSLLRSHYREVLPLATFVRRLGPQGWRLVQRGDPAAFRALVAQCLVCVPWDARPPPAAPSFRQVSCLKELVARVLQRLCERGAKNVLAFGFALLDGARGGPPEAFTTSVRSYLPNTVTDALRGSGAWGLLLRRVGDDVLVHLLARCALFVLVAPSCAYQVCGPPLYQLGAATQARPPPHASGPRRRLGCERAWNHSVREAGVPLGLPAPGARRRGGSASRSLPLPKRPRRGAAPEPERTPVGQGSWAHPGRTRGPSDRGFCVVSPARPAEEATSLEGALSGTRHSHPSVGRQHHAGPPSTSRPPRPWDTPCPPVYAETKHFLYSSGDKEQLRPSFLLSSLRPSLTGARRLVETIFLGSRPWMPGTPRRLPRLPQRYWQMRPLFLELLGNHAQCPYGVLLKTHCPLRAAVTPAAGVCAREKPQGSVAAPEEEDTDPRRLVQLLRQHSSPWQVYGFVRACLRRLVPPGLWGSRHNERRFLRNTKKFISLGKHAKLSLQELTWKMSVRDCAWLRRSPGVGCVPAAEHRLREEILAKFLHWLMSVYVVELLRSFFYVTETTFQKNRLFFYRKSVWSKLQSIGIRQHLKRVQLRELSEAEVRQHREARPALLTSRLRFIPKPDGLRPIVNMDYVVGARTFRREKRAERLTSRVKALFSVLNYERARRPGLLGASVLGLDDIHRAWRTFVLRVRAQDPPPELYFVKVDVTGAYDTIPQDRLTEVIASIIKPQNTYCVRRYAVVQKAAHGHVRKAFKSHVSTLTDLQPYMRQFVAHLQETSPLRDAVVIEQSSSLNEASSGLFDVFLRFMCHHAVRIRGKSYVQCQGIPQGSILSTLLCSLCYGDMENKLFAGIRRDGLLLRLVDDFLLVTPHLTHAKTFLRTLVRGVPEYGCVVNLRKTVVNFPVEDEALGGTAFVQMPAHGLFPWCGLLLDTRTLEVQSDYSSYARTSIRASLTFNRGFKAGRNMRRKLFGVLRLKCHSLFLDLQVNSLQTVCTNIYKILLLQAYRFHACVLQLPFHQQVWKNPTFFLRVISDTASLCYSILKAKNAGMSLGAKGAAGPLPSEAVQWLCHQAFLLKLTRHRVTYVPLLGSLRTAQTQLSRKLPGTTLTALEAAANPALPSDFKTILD

[9] = Growth inhibition of human Hs 578T cells; type: functional
Method in brief: (§3)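 NCI 60 cancer cell line screen run per the Developmental Therapeutics Program protocol. Dose–response curves were plotted against log10 drug concentration for each cell line within its subpanel, and mean graph midpoint values were calculated.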

BT-549 = assay: Growth inhibition of human BT549 cells; type: functional; method in brief: as §3
K562 = assay: Growth inhibition of human K562 cells; type: functional; method in brief: as §3
MOLT-4 [10] = assay: Growth inhibition of human MOLT4 cells; type: functional; method in brief: as §3
NCI-H322M = assay: Growth inhibition of human NCI-H322M cells; type: functional; method in brief: as §3
COLO 205 = assay: Growth inhibition of human COLO205 cells; type: functional; method in brief: as §3
KM12 [11] = assay: Growth inhibition of human KM12 cells; type: functional; method in brief: as §3
SF-268 [12] = assay: Growth inhibition of human SF268 cells; type: functional
Method in brief: (§4)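 Assayed in the NCI 60 human cancer cell line panel under the Developmental Therapeutics Program protocol. For each line, dose–response curves were plotted against log10 drug concentration. In the one-dose screen at 10^-5 M, growth was given as percent of untreated control cells, and mean graph midpoint values were averaged.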

SNB-19 = assay: Growth inhibition of human SNB19 cells; type: functional; method in brief: as §4
SNB-75 [13] = assay: Growth inhibition of human SNB75 cells; type: functional; method in brief: as §4
MDA-MB-435 [14] = assay: Growth inhibition of human MDA-MB-435 cells; type: functional; method in brief: as §3
SK-MEL-28 = assay: Growth inhibition of human SK-MEL-28 cells; type: functional; method in brief: as §4
IGROV-1 = assay: Growth inhibition of human IGROV1 cells; type: functional; method in brief: as §3
OVCAR-3 = assay: Growth inhibition of human OVCAR-3 cells; type: functional; method in brief: as §3
OVCAR-8 = assay: Growth inhibition of human OVCAR8 cells; type: functional; method in brief: as §3
NCI/ADR-RES = assay: Growth inhibition of human NCI/ADR-RES cells; type: functional; method in brief: as §3
786-0 = assay: Growth inhibition of human 786-0 cells; type: functional; method in brief: as §3
A498 = assay: Growth inhibition of human A498 cells; type: functional; method in brief: as §3
ACHN [15] = assay: Growth inhibition of human ACHN cells; type: functional; method in brief: as §3
CAKI-1 [16] = assay: Growth inhibition of human Caki1 cells; type: functional; method in brief: as §3
SN12C = assay: Growth inhibition of human SN12C cells; type: functional; method in brief: as §4
TK-10 = assay: Growth inhibition of human TK10 cells; type: functional; method in brief: as §4
MCF7 = assay: Growth inhibition of human MCF7 cells; type: functional; method in brief: as §3
[17] = read-out: LC50 (the source's name)

O=C1c2ccccc2C(=O)c2c1ccc1nc(-c3ccc4c(c3)OCO4)[nH]c21
growth at 10 µM (SW-620): 91.9%
growth at 10 µM (MDA-MB-231): 107%
growth at 10 µM (MDA-MB-435 [1]): 110%
growth at 10 µM (MDA-MB-468): 96.4%
growth at 10 µM (OVCAR-4): 101%
growth at 10 µM (MOLT-4 [2]): 105%
growth at 10 µM (ACHN [3]): 104%
growth at 10 µM (CAKI-1 [4]): 114%
growth at 10 µM (RXF 393): 120%
growth at 10 µM (UO-31): 73.4%
growth at 10 µM (LOX IMVI): 99.6%
growth at 10 µM (UACC-62): 98.1%
growth at 10 µM (SF-268 [5]): 100%
growth at 10 µM (SF-539): 108%
growth at 10 µM (SNB-75 [6]): 102%
growth at 10 µM (NCI-H522): 83.3%
growth at 10 µM (HCT-116): 116%
growth at 10 µM (HCT-15): 106%
growth at 10 µM (KM12 [7]): 97.8%
residual activity [8]: 61%

CCc1nc2ccc3c(c2[nH]1)C(=O)c1ccccc1C3=O
GI50 [9]: > 100 µM
TGI [9]: > 100 µM
GI50 (BT-549): 9.3 µM
TGI (BT-549): > 100 µM
growth at 10 µM (SW-620): 73.1%
growth at 10 µM (MDA-MB-231): 78%
growth at 10 µM (MDA-MB-435 [1]): 84.4%
growth at 10 µM (OVCAR-4): 48.8%
growth at 10 µM (MOLT-4 [2]): 64.2%
growth at 10 µM (ACHN [3]): 25%
growth at 10 µM (UO-31): 23.9%
growth at 10 µM (LOX IMVI): 40%
growth at 10 µM (UACC-62): 51.4%
growth at 10 µM (SF-268 [5]): 80.4%
growth at 10 µM (SF-539): 83.2%
growth at 10 µM (SNB-75 [6]): 55.1%
GI50 (K562): > 100 µM
TGI (K562): > 100 µM
GI50 (MOLT-4 [10]): 4.22 µM
TGI (MOLT-4 [10]): > 100 µM
CC50 (MOLT-4 [10]; [17]): > 100 µM
GI50 (NCI-H322M): 4.87 µM
TGI (NCI-H322M): > 100 µM
CC50 (NCI-H322M; [17]): > 100 µM
GI50 (COLO 205): 8.95 µM
TGI (COLO 205): > 100 µM
CC50 (COLO 205; [17]): > 100 µM
GI50 (KM12 [11]): 7.69 µM
TGI (KM12 [11]): > 100 µM
CC50 (KM12 [11]; [17]): > 100 µM
GI50 (SF-268 [12]): 20.3 µM
TGI (SF-268 [12]): > 1000 µM
CC50 (SF-268 [12]; [17]): > 100 µM
GI50 (SNB-19): 18.1 µM
TGI (SNB-19): > 100 µM
CC50 (SNB-19; [17]): > 100 µM
GI50 (SNB-75 [13]): 62.5 µM
TGI (SNB-75 [13]): > 100 µM
CC50 (SNB-75 [13]; [17]): > 100 µM
GI50 (MDA-MB-435 [14]): 30.3 µM
TGI (MDA-MB-435 [14]): > 100 µM
CC50 (MDA-MB-435 [14]; [17]): > 100 µM
GI50 (SK-MEL-28): > 100 µM
TGI (SK-MEL-28): > 100 µM
CC50 (SK-MEL-28; [17]): > 100 µM
GI50 (IGROV-1): 1.54 µM
TGI (IGROV-1): 14.8 µM
CC50 (IGROV-1; [17]): > 100 µM
GI50 (OVCAR-3): 16.5 µM
TGI (OVCAR-3): > 100 µM
CC50 (OVCAR-3; [17]): > 100 µM
GI50 (OVCAR-8): 23.2 µM
TGI (OVCAR-8): > 100 µM
CC50 (OVCAR-8; [17]): > 100 µM
GI50 (NCI/ADR-RES): 18.9 µM
TGI (NCI/ADR-RES): > 100 µM
CC50 (NCI/ADR-RES; [17]): > 100 µM
GI50 (786-0): 43.6 µM
TGI (786-0): > 100 µM
CC50 (786-0; [17]): > 100 µM
GI50 (A498): > 100 µM
TGI (A498): > 100 µM
CC50 (A498; [17]): > 100 µM
GI50 (ACHN [15]): 3.29 µM
TGI (ACHN [15]): > 100 µM
CC50 (ACHN [15]; [17]): > 100 µM
GI50 (CAKI-1 [16]): 1.17 µM
TGI (CAKI-1 [16]): > 100 µM
CC50 (CAKI-1 [16]; [17]): > 100 µM
GI50 (SN12C): 13.6 µM
TGI (SN12C): > 100 µM
CC50 (SN12C; [17]): > 100 µM
GI50 (TK-10): 12.1 µM
TGI (TK-10): > 100 µM
CC50 (TK-10; [17]): > 100 µM
GI50 (MCF7): 13 µM
TGI (MCF7): > 100 µM
CC50 (MCF7; [17]): > 100 µM
growth at 10 µM (NCI-H522): 41.5%
growth at 10 µM (HCT-116): 47.6%
growth at 10 µM (HCT-15): 42.2%
growth at 10 µM (KM12 [7]): 72.9%
residual activity [8]: 59%
